In ChEMBL document CHEMBL4229344 (Eur J Med Chem, 2018):

Tests used:
[1] = tested on: Tyrosine-protein kinase ABL1 (Homo sapiens), P00519 [F317L]; test: Binding affinity to human phosphorylated ABL1 F317L mutant (S229 to K512 residues) expressed in mammalian expression system assessed as residual binding level at 1 uM by Kinomescan method relative to control
In short: (§1)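 Single-concentration (1 μM) competition-binding screen run by KINOMEscan against a panel of 468 purified kinases and mutants. The read-out is the relative binding activity of the test compound to each kinase.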

[2] = tested on: ALK tyrosine kinase receptor (Homo sapiens), Q9UM73 [L1196M]; test: Binding affinity to wild-type human partial length ALK L1196M mutant (I1088 to E1409 residues) expressed in mammalian expression system assessed as residual binding level at 1 uM by Kinomescan method relative to control
In short: (§2)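 Single-concentration KINOMEscan (DiscoverX) binding screen at 1 μM against a panel of 468 purified kinases and mutants. The read-out is binding relative to control.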

[3] = biological target: Serine/threonine-protein kinase Chk1 (Homo sapiens) (UniProt O14757); test: Binding affinity to wild-type human partial length CHEK1 (M1 to G289 residues) expressed in bacterial expression system assessed as residual binding level at 1 uM by Kinomescan method relative to control
Sequence of Serine/threonine-protein kinase Chk1 (Homo sapiens) (O14757 whole entry, the tested form may be a part): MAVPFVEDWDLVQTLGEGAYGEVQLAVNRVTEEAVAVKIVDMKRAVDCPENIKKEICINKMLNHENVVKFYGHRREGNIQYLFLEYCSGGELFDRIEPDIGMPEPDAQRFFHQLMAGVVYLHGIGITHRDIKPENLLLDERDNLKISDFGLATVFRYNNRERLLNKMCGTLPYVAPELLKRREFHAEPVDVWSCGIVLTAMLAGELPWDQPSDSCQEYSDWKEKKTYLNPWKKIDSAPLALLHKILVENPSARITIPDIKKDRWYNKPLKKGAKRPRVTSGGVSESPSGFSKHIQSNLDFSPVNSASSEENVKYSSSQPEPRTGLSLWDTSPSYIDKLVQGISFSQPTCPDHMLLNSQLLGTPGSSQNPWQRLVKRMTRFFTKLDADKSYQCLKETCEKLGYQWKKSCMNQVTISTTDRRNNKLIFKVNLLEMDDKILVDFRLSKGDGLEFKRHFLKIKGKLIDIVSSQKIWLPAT

[4] = biological target: Focal adhesion kinase 1 (Homo sapiens) (UniProt Q05397); test: Binding affinity to wild-type human partial length FAK (D402 to R696 residues) expressed in bacterial expression system assessed as residual binding level at 1 uM by Kinomescan method relative to control
[5] = biological target: Serine/threonine-protein kinase haspin (Homo sapiens) (UniProt Q8TF76); test: Binding affinity to wild-type human partial length HASPIN (I452 to K798 residues) expressed in mammalian expression system assessed as residual binding level at 1 uM by Kinomescan method relative to control
Sequence of Serine/threonine-protein kinase haspin (Homo sapiens) (Q8TF76 whole entry, the tested form may be a part): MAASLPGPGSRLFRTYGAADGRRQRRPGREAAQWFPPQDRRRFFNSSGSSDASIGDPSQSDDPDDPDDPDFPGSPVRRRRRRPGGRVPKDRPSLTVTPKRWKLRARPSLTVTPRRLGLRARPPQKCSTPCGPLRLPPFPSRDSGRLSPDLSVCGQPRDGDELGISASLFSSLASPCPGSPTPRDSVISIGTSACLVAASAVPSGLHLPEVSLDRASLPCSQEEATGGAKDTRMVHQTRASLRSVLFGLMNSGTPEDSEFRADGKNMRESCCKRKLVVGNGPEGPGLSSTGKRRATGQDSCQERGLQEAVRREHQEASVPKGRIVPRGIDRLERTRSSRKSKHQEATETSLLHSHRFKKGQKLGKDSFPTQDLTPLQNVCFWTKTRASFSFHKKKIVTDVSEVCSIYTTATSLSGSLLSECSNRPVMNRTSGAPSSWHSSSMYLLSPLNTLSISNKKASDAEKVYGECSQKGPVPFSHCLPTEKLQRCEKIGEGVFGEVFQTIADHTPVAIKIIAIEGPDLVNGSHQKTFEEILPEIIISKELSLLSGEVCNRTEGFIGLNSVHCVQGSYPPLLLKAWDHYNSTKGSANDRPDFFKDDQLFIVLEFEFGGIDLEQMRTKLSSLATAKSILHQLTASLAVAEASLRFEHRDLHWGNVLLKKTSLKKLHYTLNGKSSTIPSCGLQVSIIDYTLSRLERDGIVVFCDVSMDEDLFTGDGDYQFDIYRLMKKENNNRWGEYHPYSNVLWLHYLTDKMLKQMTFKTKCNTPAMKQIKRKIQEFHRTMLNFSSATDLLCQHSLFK
In short: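 Kinome-wide competition binding screen against a panel of 468 purified kinases/mutants, with the test compound at a single concentration of 1 μM. Read-out is the relative binding activity of each kinase in the presence of compound.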

[6] = biological target: Hormonally up-regulated neu tumor-associated kinase (Homo sapiens) (UniProt P57058); test: Binding affinity to wild-type human partial length HUNK (A31 to K354 residues) expressed in bacterial expression system assessed as residual binding level at 1 uM by Kinomescan method relative to control
[7] = biological target: Inhibitor of nuclear factor kappa-B kinase subunit beta (Homo sapiens) (UniProt O14920); test: Binding affinity to wild-type human full length IKK-beta (M1 to S756 residues) expressed in mammalian expression system assessed as residual binding level at 1 uM by Kinomescan method relative to control; in short: as §1
[8] = biological target: Insulin receptor-related protein (Homo sapiens) (UniProt P14616); test: Binding affinity to wild-type human partial length INSRR (R950 to E1278 residues) expressed in bacterial expression system assessed as residual binding level at 1 uM by Kinomescan method relative to control
[9] = biological target: Interleukin-1 receptor-associated kinase 4 (Homo sapiens) (UniProt Q9NWZ3); test: Binding affinity to wild-type human partial length IRAK4 (M1 to S460 residues) expressed in mammalian expression system assessed as residual binding level at 1 uM by Kinomescan method relative to control
[10] = tested on: Mast/stem cell growth factor receptor Kit (Homo sapiens), P10721 [V559D,V654A]; test: Binding affinity to human partial length KIT V559D/V654A double mutant (Y545 to D952 residues) expressed in bacterial expression system assessed as residual binding level at 1 uM by Kinomescan method relative to control
In short: (§3)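 Kinome-wide single-concentration binding screen (KINOMEscan) at 1 μM against a panel of 468 purified kinases and mutants. Read-out is relative binding of each kinase compared with control. Selectivity across the panel was summarised as an S(10) score.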

[11] = biological target: Mitogen-activated protein kinase kinase kinase kinase 2 (Homo sapiens) (UniProt Q12851); test: Binding affinity to wild-type human partial length MAP4K2 (M1 to G318 residues) expressed in mammalian expression system assessed as residual binding level at 1 uM by Kinomescan method relative to control
[12] = biological target: Serine/threonine-protein kinase Nek9 (Homo sapiens) (UniProt Q8TD19); test: Binding affinity to wild-type human partial length NEK9 (P32 to R328 residues) expressed in bacterial expression system assessed as residual binding level at 1 uM by Kinomescan method relative to control
Sequence of Serine/threonine-protein kinase Nek9 (Homo sapiens) (Q8TD19 whole entry, the tested form may be a part): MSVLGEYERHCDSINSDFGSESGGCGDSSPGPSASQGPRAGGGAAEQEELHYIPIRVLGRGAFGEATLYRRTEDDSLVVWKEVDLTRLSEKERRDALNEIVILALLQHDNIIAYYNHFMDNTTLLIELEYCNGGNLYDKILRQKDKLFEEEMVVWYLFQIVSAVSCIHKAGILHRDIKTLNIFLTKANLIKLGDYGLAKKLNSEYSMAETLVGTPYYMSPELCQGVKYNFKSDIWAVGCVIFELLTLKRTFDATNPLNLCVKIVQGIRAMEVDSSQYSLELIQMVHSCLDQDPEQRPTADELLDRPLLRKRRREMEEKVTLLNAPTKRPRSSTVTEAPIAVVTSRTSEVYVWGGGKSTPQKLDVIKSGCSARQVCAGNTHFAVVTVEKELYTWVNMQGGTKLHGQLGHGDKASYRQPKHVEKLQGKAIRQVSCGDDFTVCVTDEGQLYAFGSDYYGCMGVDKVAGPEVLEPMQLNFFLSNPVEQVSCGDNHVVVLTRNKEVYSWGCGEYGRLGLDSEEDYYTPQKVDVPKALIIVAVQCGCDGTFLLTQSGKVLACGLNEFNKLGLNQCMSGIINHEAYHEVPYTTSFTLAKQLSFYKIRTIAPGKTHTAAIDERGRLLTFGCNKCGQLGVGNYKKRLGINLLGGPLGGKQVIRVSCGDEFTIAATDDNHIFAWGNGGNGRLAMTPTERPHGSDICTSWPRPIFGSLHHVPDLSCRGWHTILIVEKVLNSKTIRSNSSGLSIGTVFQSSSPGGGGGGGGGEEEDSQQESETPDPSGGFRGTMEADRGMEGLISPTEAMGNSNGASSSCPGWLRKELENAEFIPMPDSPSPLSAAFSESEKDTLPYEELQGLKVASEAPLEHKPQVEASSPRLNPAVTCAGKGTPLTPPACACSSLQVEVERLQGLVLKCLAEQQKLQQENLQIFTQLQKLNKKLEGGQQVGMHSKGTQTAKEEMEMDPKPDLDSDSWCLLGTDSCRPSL
In short: (§4)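 KINOMEscan competition binding against a panel of 468 purified kinases/mutants, compound tested at 1 μM; readout is relative binding activity versus control.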

[13] = biological target: Mitogen-activated protein kinase 12 (Homo sapiens) (UniProt P53778); test: Binding affinity to wild-type human full length p38-gamma (M1 to L367 residues) expressed in mammalian expression system assessed as residual binding level at 1 uM by Kinomescan method relative to control
In short: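 KINOMEscan competition binding against 468 purified kinases/mutants, test compound at 1 µM; residual binding relative to control.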

[14] = biological target: 1-phosphatidylinositol 3-phosphate 5-kinase (Homo sapiens) (UniProt Q9Y2I7); test: Binding affinity to wild-type human partial length PIKFYVE (F1512 to C2098 residues) expressed in mammalian expression system assessed as residual binding level at 1 uM by Kinomescan method relative to control; in short: as §4
Sequence of 1-phosphatidylinositol 3-phosphate 5-kinase (Homo sapiens) (Q9Y2I7 whole entry, the tested form may be a part): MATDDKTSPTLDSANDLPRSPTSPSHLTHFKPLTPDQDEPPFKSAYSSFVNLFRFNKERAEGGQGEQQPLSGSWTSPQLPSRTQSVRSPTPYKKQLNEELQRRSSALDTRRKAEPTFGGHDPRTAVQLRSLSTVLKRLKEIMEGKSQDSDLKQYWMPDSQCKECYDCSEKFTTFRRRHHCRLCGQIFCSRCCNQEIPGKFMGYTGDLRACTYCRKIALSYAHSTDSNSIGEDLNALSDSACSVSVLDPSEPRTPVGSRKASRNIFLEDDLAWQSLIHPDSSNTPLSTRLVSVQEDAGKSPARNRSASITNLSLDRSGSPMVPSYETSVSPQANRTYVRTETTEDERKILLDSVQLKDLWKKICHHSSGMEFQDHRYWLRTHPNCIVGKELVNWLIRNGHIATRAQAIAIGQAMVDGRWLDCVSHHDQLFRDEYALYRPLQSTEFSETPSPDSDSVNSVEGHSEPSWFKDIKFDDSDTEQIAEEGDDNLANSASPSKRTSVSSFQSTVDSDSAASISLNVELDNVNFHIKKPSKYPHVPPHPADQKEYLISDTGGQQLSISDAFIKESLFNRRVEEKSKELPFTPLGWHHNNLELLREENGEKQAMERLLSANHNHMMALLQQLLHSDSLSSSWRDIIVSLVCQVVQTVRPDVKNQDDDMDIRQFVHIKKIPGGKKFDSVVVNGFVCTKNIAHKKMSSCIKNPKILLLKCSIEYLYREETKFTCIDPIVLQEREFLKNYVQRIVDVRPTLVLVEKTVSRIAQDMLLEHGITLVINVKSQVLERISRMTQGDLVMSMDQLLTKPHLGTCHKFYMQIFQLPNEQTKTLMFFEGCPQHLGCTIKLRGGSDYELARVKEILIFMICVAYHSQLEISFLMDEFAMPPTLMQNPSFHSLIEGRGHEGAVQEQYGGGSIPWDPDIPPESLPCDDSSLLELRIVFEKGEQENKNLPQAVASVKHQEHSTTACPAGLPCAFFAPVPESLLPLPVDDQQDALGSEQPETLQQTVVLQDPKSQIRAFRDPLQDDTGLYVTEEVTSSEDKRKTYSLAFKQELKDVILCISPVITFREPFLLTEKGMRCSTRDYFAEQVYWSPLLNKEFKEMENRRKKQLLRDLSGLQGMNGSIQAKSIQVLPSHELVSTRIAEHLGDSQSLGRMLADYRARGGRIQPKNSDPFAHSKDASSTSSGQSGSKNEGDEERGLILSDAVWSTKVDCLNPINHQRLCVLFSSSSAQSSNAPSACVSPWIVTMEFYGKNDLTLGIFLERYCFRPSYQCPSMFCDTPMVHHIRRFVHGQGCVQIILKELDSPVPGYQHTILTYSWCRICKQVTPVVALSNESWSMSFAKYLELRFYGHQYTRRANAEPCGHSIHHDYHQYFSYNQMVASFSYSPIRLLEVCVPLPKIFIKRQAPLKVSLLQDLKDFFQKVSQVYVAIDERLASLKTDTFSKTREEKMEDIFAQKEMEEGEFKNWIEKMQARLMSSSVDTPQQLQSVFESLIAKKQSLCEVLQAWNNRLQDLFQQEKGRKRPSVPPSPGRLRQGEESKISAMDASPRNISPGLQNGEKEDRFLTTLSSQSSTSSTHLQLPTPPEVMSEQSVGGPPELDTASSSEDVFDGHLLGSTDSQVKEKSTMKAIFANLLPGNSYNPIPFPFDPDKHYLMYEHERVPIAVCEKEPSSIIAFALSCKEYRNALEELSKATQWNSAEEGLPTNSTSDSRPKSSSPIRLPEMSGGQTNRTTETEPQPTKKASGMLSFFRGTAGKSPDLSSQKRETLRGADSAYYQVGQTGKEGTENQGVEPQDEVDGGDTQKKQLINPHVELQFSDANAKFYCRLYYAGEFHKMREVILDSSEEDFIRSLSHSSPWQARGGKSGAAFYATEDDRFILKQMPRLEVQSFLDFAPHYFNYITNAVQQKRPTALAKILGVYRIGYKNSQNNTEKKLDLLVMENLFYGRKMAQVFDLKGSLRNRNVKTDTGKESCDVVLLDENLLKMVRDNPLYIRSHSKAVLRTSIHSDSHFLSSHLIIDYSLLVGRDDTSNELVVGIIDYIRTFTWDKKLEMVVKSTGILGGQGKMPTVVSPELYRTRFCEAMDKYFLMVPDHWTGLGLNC

[15] = tested on: Proto-oncogene tyrosine-protein kinase receptor Ret (Homo sapiens), P07949 [M918T]; test: Binding affinity to human partial length RET M918T mutant (E713 to D1014 residues) expressed in bacterial expression system assessed as residual binding level at 1 uM by Kinomescan method relative to control; in short: as §3
[16] = biological target: Ribosomal protein S6 kinase alpha-1 (Homo sapiens) (UniProt Q15418); test: Binding affinity to wild-type human partial length C-terminal RSK1 kinase domain 2 (P360 to L681 residues) expressed in bacterial expression system assessed as residual binding level at 1 uM by Kinomescan method relative to control
Sequence of Ribosomal protein S6 kinase alpha-1 (Homo sapiens) (Q15418 whole entry, the tested form may be a part): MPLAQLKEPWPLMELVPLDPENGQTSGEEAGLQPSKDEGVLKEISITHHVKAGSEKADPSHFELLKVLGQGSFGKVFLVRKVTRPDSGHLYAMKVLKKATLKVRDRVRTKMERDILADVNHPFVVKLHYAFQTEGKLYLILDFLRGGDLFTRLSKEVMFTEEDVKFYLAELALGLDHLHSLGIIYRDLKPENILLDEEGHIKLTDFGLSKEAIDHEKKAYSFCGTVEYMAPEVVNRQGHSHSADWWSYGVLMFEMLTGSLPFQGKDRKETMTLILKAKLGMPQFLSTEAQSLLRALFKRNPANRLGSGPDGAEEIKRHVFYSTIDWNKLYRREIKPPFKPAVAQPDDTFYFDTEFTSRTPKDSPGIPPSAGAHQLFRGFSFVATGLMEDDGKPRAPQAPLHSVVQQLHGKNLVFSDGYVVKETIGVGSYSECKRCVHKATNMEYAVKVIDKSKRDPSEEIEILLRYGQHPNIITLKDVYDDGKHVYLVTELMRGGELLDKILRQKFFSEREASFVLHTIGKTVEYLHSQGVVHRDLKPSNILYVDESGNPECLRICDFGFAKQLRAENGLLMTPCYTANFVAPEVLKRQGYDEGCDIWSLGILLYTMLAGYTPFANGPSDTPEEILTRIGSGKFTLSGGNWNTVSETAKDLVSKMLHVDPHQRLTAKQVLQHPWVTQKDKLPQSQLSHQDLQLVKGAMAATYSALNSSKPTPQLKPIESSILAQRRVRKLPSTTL

[17] = biological target: Testis-specific serine/threonine-protein kinase 1 (Homo sapiens) (UniProt Q9BXA7); test: Binding affinity to wild-type human full length TSSK1B (M1 to Q367 residues) expressed in bacterial expression system assessed as residual binding level at 1 uM by Kinomescan method relative to control; in short: as §2
[18] = Oral bioavailability in Sprague-Dawley rat at 10 mg/kg; type: ADME, organism-based; conditions: in vivo
In short: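 Male Sprague-Dawley rats, 6–8 weeks old and fasted overnight, dosed IV at 1 mg/kg or PO at 10 mg/kg. Formulation was 5% DMSO/40% PEG400/55% saline (1 mg/mL). Jugular blood collected on heparin from 1 min to 8 h (IV) or 5 min to 24 h (PO). Plasma separated by centrifugation at 2–8 °C and stored at −80 °C.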

Homo sapiens = species on record: Homo sapiens; test: Selectivity index, ratio of IC50 for PDGFRbeta (unknown origin) by ADP-Glo kinase assay to IC50 for PDGFRalpha (unknown origin) by ADP-Glo kinase assay
[19] = AUC (0 to infinity) in Sprague-Dawley rat at 1 mg/kg, iv; type: ADME, organism-based; design: dose 1 mg/kg, time infinity, route intravenous; conditions: in vivo
In short: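 Male Sprague-Dawley rats (6–8 weeks) fasted overnight, dosed IV or orally; compound dissolved in 5% DMSO/40% PEG400/55% saline (dosing solution 1 mg/mL). Blood (~0.2 mL) from jugular vein into heparin; IV sampling 1 min–8 h, oral 5 min–24 h. Plasma separated by centrifugation at 2–8 °C, stored at −80 °C until analysis.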

Cc1ccc(NC(=O)c2ccc(CN(CCN(C)C)C(=O)c3cccnc3)cc2)cc1Nc1nccc(-c2cccnc2)n1
Activity [1]: 87%
Activity [2]: 100%
Activity [3]: 100%
Activity [4]: 90%
Activity [5]: 72%
Activity [6]: 90%
Activity [7]: 96%
Activity [8]: 96%
Activity [9]: 100%
Activity [10]: 25%
Activity [11]: 100%
Activity [12]: 92%
Activity [13]: 69%
Activity [14]: 91%
Activity [15]: 85%
Activity [16]: 100%
Activity [17]: 99%
bioavailability [18]: 1.96%
Ratio IC50 (Homo sapiens): 46
AUC(0-inf) [19]: 541 ng·h/mL
